The subject of assay [1] is Mus musculus. Nature of the assay: The diuretic activity of compound was measured after oral administration in saline loaded mice at 8 mg/kg after 5h; micro equiv of Na+/kg. Format: functional, Urine.
Assay [2] relates to Canis familiaris. Briefly: Diuretic activity was measured after oral administration in conscious water loaded dogs at 20 mg/kg after 1 hr. Format: functional, Canis lupus familiaris, Urine. The essentials: (§1)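 Male mongrel dogs (20–25 kg) were given 20 mL/kg tap water by gavage about 15 h before drug, with water ad libitum overnight. On the test day they received 4 mL/kg tap water hourly for 7 h, and the bladder was emptied at each interval. Drug was gavaged in the 4 mL/kg water load after the third urine sample, with Tween 80 added when it was poorly soluble. Urinary Na+ was measured by flame photometry as the mean excretory rate (μequiv/kg) per interval per animal. Each dog was its own control, using the hour before dosing.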

The subject of assay [3] is Mus musculus. Nature of the assay: The diuretic activity was measured after oral administration in saline loaded mice at 64 mg/kg after 5 hr. The format is functional, Urine. In outline: (§2)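 Mice were dosed orally with drug in 1% saline at 10 mL/kg, at 4 or 64 mg/kg, alongside a vehicle control. There were 10 mice per group, housed 5 per metabolic cage. Pooled urine was analysed for sodium by flame photometry and expressed as mean mequiv/kg/5 h.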

In assay [4] the test system is Mus musculus. Nature of the assay: The diuretic activity of compound was measured after oral administration in saline loaded mice at 4 mg/kg after 5h. Format: functional, Urine. The essentials: as §2
The subject of assay [5] is Mus musculus. Nature of the assay: The diuretic activity of compound was measured after oral administration in saline loaded mice at 64 mg/kg after 5h. The format is functional, Urine. The essentials:
as §2

Assay [6] relates to Canis familiaris. Briefly: The diuretic activity of compound was measured after oral administration in conscious water loaded dogs at 5 mg/kg after 7h; Micro equiv of Na+/kg. The format is functional, Canis lupus familiaris, Urine. In outline:
as §1

Assay [7] deals with Canis familiaris. Briefly: The diuretic activity of compound was measured after oral administration in conscious water loaded dogs at 5 mg/kg after 5h; Micro equiv of Na+/kg. Format: functional, Canis lupus familiaris, Urine. The essentials:
as §1

For assay [8], the system named is Canis familiaris. Nature of the assay: The diuretic activity of compound was measured after oral administration in conscious water loaded dogs at 5 mg/kg after 6 h; Micro equiv of Na+/kg. Format: functional, Canis lupus familiaris, Urine. The essentials: as §1
Assay [9] concerns Canis familiaris. Briefly: The diuretic activity of compound was measured after oral administration in conscious water loaded dogs at 5 mg/kg after 1 hr; Micro equiv of Na+/kg. Format: functional, Canis lupus familiaris, Urine. In outline:
as §1

Assay [10] relates to Mus musculus. Nature of the assay: The diuretic activity was measured after oral administration in saline loaded mice at 4 mg/kg after 5 hr. The format is functional, Urine. In outline: as §2
Assay [11] has as its system Canis familiaris. Nature of the assay: The diuretic activity of compound was measured after oral administration in conscious water loaded dogs at 5 mg/kg after 4 hr; Micro equiv of Na+/kg. Format: functional, Canis lupus familiaris, Urine. The essentials:
as §1

The subject of assay [12] is Canis familiaris. Briefly: The diuretic activity of compound was measured after oral administration in conscious water loaded dogs at 5 mg/kg after 3 hr; Micro equiv of Na+/kg. Format: functional, Canis lupus familiaris, Urine. In outline: as §1
Assay [13] has as its system Canis familiaris. Nature of the assay: The diuretic activity of compound was measured after oral administration in conscious water loaded dogs at 5 mg/kg after 2 hr; Micro equiv of Na+/kg. The format is functional, Canis lupus familiaris, Urine. In outline: as §1
The test system of assay [14] is Canis familiaris. Nature of the assay: Diuretic activity was measured after oral administration in conscious water loaded dogs at 5 mg/kg after 1 hr. Format: functional, Canis lupus familiaris, Urine. The essentials:
as §1

The subject of assay [15] is Canis familiaris. Briefly: Diuretic activity was measured after oral administration in conscious water loaded dogs at 10 mg/kg after 2 hr.

With `Cc1c(OCC(=O)O)ccc2c(-c3ccccc3F)noc12`, the Oral diuretic activity is 1.86 m equiv [Na+] 5hr-1kg-1 with Mus musculus [1], 478.9 u equiv of [Na+] kg-1 hr-1 with Canis familiaris [2] and 7.24 m equiv [Na+] 5hr-1kg-1 with Mus musculus [3].

`O=C(O)COc1ccc2c(-c3cccc[n+]3[O-])noc2c1Cl`: the Oral diuretic activity in the assay on Mus musculus [4] was 0.5 m equiv [Na+] 5hr-1kg-1; in the assay with Canis familiaris [2] it was 116.6 u equiv of [Na+] kg-1 hr-1; with Mus musculus [5], 1 m equiv [Na+] 5hr-1kg-1.

With `O=C(O)COc1ccc2c(-c3ccccc3F)noc2c1Cl`, the Oral diuretic activity in the assay with Canis familiaris [6] is 146.2 u equiv of [Na+] kg-1; in the assay with Canis familiaris [7] it was 458.2 u equiv of [Na+] kg-1; with Canis familiaris [8] it was 241.7 u equiv of [Na+] kg-1; in the assay on Canis familiaris [9], 48.6 u equiv of [Na+] kg-1; in the assay on Mus musculus [10], 3.5 m equiv [Na+] 5hr-1kg-1; with Canis familiaris [11], 503.7 u equiv of [Na+] kg-1. Moreover, the Oral diuretic activity was 727 u equiv of [Na+] kg-1 with Canis familiaris [12], 499.4 u equiv of [Na+] kg-1 with Canis familiaris [13], 1267.5 u equiv of [Na+] kg-1 hr-1 in the assay with Canis familiaris [2] and 10 m equiv [Na+] 5hr-1kg-1 in the assay on Mus musculus [3].

Turning to `O=C(O)COc1ccc2c(-c3c(F)cccc3F)noc2c1Cl`, the Oral diuretic activity in the assay on Canis familiaris [6] was 190 u equiv of [Na+] kg-1; in the assay on Canis familiaris [7], 397 u equiv of [Na+] kg-1; with Canis familiaris [8], 342.6 u equiv of [Na+] kg-1; with Canis familiaris [9], 108.4 u equiv of [Na+] kg-1; with Mus musculus [10], 5.3 m equiv [Na+] 5hr-1kg-1; in the assay with Canis familiaris [11] it was 431.8 u equiv of [Na+] kg-1. Moreover, the Oral diuretic activity is 257.2 u equiv of [Na+] kg-1 with Canis familiaris [12], 98.9 u equiv of [Na+] kg-1 with Canis familiaris [13], 1081.4 u equiv of [Na+] kg-1 hr-1 in the assay on Canis familiaris [2] and 10.4 m equiv [Na+] 5hr-1kg-1 in the assay on Mus musculus [3].

`C=C(CC)C(=O)c1ccc(OCC(=O)O)c(Cl)c1Cl` [ETHACRYNIC ACID]: the Oral diuretic activity in the assay with Mus musculus [4] worked out at 1.09 m equiv [Na+] 5hr-1kg-1; with Canis familiaris [2] it was 703 µequiv [Na+] kg-1 hr-1; in the assay on Mus musculus [5] it was 4.14 m equiv [Na+] 5hr-1kg-1.

As to `NS(=O)(=O)c1cc(C(=O)O)c(NCc2ccco2)cc1Cl` [FUROSEMIDE], the Oral diuretic activity in the assay with Canis familiaris [7] is 144.1 u equiv of [Na+] kg-1; in the assay on Canis familiaris [8], 40.4 u equiv of [Na+] kg-1; with Canis familiaris [9], 1207 u equiv of [Na+] kg-1; in the assay with Canis familiaris [14] it was 1311.5 u equiv of [Na+] kg-1 hr-1; in the assay with Mus musculus [10], 1.93 m equiv [Na+] 5hr-1kg-1; in the assay on Canis familiaris [11] it was 333.9 u equiv of [Na+] kg-1. For the same compound, the Oral diuretic activity was 763.6 u equiv of [Na+] kg-1 in the assay on Canis familiaris [12], 1311.5 u equiv of [Na+] kg-1 with Canis familiaris [13] and 7.96 m equiv [Na+] 5hr-1kg-1 in the assay with Mus musculus [3].

As to `CC1(c2ccccc2)Cc2cc(OCC(=O)O)c(Cl)c(Cl)c2C1=O` (stereo unspecified) [INDACRINONE], the Oral diuretic activity was 1141.4 u equiv of [Na+] kg-1 hr-1 in the assay on Canis familiaris [15], 2.1 m equiv [Na+] 5hr-1kg-1 in the assay with Mus musculus [10] and 7.6 m equiv [Na+] 5hr-1kg-1 in the assay with Mus musculus [3].

Values taken from ChEMBL document CHEMBL1121929, “[(3-aryl-1,2-benzisoxazol-6-yl)oxy]acetic acids. A new diuretic series” (1982).
